Assay [1] deals with Staphylococcus aureus. Description: Antibacterial activity against Staphylococcus aureus ATCC 25923 assessed as inhibition of visible bacterial growth incubated for 18 to 20 hrs by CLSI method. The format is functional. The note with it: time 18-20 hrs. Summed up:
(§1)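 CLSI broth microdilution. Strains grown aerobically overnight on tryptic soy agar at 37 °C, adjusted to 0.5 McFarland and diluted in cation-adjusted Mueller–Hinton broth to about 5×10^5 CFU/mL. Compounds and control drugs serially diluted across the plate. Incubated aerobically at 37 °C for 18-20 h. MIC is the lowest concentration with no visible growth.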

Assay [2] deals with Staphylococcus aureus. Description: Antibacterial activity against methicillin-resistant Staphylococcus aureus ATCC 33592 assessed as inhibition of visible bacterial growth incubated for 18 to 20 hrs by CLSI method. The format is functional. The note with it: time 18-20 hrs. An outline of the steps: as §1

Each structure is given as a SMILES string. ≈ marks a conversion by molar mass, not a printed value.

In general, MIC refers to the lowest concentration found to suppress growth. For the molecule `O=C(Nc1nnc(-c2cccs2)o1)c1ccc(SC(F)F)cc1`, the minimal inhibitory concentration (MIC) with Staphylococcus aureus [1] and in the assay on Staphylococcus aureus [2] was 4 µg/mL (≈ 11.3 µM) throughout.

Turning to `O=C(Nc1nnc(-c2cccs2)o1)c1cc(C(F)(F)F)n[nH]1`, the MIC in the assay on Staphylococcus aureus [1] and in the assay with Staphylococcus aureus [2] was greater than 64 µg/mL in each case.

Take `O=C(Nc1nnc(-c2cccs2)o1)c1ccc(F)cc1`: the minimum inhibitory concentration (MIC) with Staphylococcus aureus [1] and in the assay with Staphylococcus aureus [2] was 32 µg/mL (≈ 111 µM) throughout.

Values taken from ChEMBL document CHEMBL4715682, “Potent trifluoromethoxy, trifluoromethylsulfonyl, trifluoromethylthio and pentafluorosulfanyl containing (1,3,4-oxadiazol-2-yl)benzamides against drug-resistant Gram-positive bacteria” (RSC Med Chem, 2020).
